Reference: ChEMBL document CHEMBL1275308, “Synthesis, analgesic and anti-inflammatory evaluation of some novel quinazoline derivatives” (Eur J Med Chem, 2010)
Activity calls are given as the source filed them.

Tests used:
[1] = tested on: Rattus norvegicus; test: Antiinflammatory activity in rat assessed as inhibition of formaldehyde-induced paw edema at 100 mg/kg, po qd for 4 days administered 1 hr before formaldehyde challenge measured 2 hrs post formaldehyde challenge relative to untreated control; assay type: functional
How it was run: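 Rats dosed orally at 100 mg/kg once daily for 4 d, with an indomethacin reference and a vehicle control. Right hind paw volume measured by plethysmometer before challenge. 0.2 mL of 10% w/v formaldehyde injected subplantar 1 h after drug. Paw volume measured 1 and 2 h after injection. Results given as % inhibition versus control; means, ANOVA with Dunnett's test.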

[2] = tested on: Mus musculus; test: Analgesic activity against heat induced nociception in Swiss albino mouse assessed as increase in latency at 100 mg/kg, po measured 60 mins post compound dose by hot plate method relative to pretreatment level; assay type: functional
How it was run: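 Mice; test compounds and indomethacin, each at 100 mg/kg orally as a suspension in 1% carboxymethyl cellulose. Six groups of six animals, with a vehicle negative control. Reaction time recorded at 30 min, 1, 2 and 3 h after treatment, cut-off 10 s. Effect expressed as percentage of the pretreatment level. Values are means.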

[3] = tested on: Mus musculus; test: Toxicity in mouse assessed as incidence of toxic symptoms at 500 mg/kg, po measured 24 hrs post dose; assay type: organism-based; set-up: dose 500 mg/kg, route oral; settings: in vivo
[4] = tested on: Mus musculus; test: Toxicity in mouse assessed as incidence of toxic symptoms at 750 mg/kg, po measured 24 hrs post dose; assay type: organism-based; set-up: dose 750 mg/kg, route oral; settings: in vivo
[5] = tested on: Mus musculus; test: Toxicity in mouse assessed as mortality at 500 mg/kg, po measured 24 hrs post dose; assay type: organism-based; set-up: dose 500 mg/kg, route oral; settings: in vivo
[6] = tested on: Mus musculus; test: Toxicity in mouse assessed as mortality at 750 mg/kg, po measured 24 hrs post dose; assay type: organism-based; set-up: dose 750 mg/kg, route oral; settings: in vivo
[7] = tested on: Mus musculus; test: Toxicity in mouse assessed as incidence of toxic symptoms at 1000 mg/kg, po measured 24 hrs post dose; assay type: organism-based; set-up: dose 1000 mg/kg, route oral; settings: in vivo
[8] = tested on: Mus musculus; test: Toxicity in mouse assessed as mortality at 1000 mg/kg, po measured 24 hrs post dose; assay type: organism-based; set-up: dose 1000 mg/kg, route oral; settings: in vivo
[9] = tested on: Mus musculus; test: Toxicity in mouse assessed as induction of urination at 500 to 1000 mg/kg, po measured within 24 hrs post dose; assay type: organism-based; set-up: dose 500-1000 mg/kg, route oral; settings: in vivo
[10] = tested on: Mus musculus; test: Toxicity in mouse assessed as induction of calmness at 500 to 1000 mg/kg, po measured within 24 hrs post dose; assay type: organism-based; set-up: dose 500-1000 mg/kg, route oral; settings: in vivo
[11] = tested on: Mus musculus; test: Toxicity in mouse assessed as induction of sedation at 500 to 1000 mg/kg, po measured within 24 hrs post dose; assay type: organism-based; set-up: dose 500-1000 mg/kg, route oral; settings: in vivo
[12] = tested on: Mus musculus; test: Toxicity in mouse assessed as induction of muscle relaxation at 500 to 1000 mg/kg, po measured within 24 hrs post dose; assay type: organism-based; set-up: dose 500-1000 mg/kg, route oral; settings: in vivo

Structure (SMILES) | inhibition in vivo at 100 mg/kg [1] | Activity [2] | Activity [3] | Activity [4] | Activity [5] | Activity [6] | Activity [7] | Activity [8] | Activity [9] | Activity [10] | Activity [11] | Activity [12]
Clc1ccc(-c2nc(N3CCC(c4ccccc4)CC3)c3cc(I)ccc3n2)cc1 | 41.4% | inactive |  |  |  |  |  |  |  |  |  | 
c1ccc(-c2nc(N3CCC(c4ccccc4)CC3)c3ccccc3n2)cc1 | 85.3% | 153.8% | Non-toxic | Non-toxic | Non-toxic | Non-toxic | Non-toxic | Non-toxic |  |  |  | 
c1ccc(-c2nc(N3CCN(c4ccccc4)CC3)c3ccccc3n2)cc1 | 77.4% | 107.3% | Non-toxic | Non-toxic | Non-toxic | Non-toxic | Non-toxic | Non-toxic | Toxic |  |  | 
CN1CCN(c2nc(-c3ccc(Cl)cc3)nc3ccc(I)cc23)CC1 | 17% | inactive |  |  |  |  |  |  |  |  |  | 
CC1CCN(c2nc(-c3ccccc3)nc3ccc(I)cc23)CC1 | 56.4% | 85.7% |  |  |  |  |  |  |  |  |  | 
Clc1ccc(-c2nc(N3CCC(c4ccccc4)CC3)c3cc(Br)ccc3n2)cc1 | 50% | 106.1% | Non-toxic | Non-toxic | Non-toxic | Non-toxic | Non-toxic | Non-toxic | Toxic |  |  | 
CC1CCN(c2nc(-c3ccc(Cl)cc3)nc3ccc(I)cc23)CC1 | 45.8% | 82.3% |  |  |  |  |  |  |  |  |  | 
CN1CCN(c2nc(-c3ccccc3)nc3ccc(Br)cc23)CC1 | 45% | inactive |  |  |  |  |  |  |  |  |  | 
CN1CCN(c2nc(-c3ccccc3)nc3ccc(I)cc23)CC1 | 39.6% | inactive |  |  |  |  |  |  |  |  |  | 
CN1CCN(c2nc(-c3ccccc3)nc3ccccc23)CC1 | 45.2% | 86.2% |  |  |  |  |  |  |  |  |  | 
Clc1ccc(-c2nc(N3CCN(c4ccccc4)CC3)c3ccccc3n2)cc1 | 12.6% | inactive |  |  |  |  |  |  |  |  |  | 
CC1CCN(c2nc(-c3ccc(Cl)cc3)nc3ccc(Br)cc23)CC1 | 55.1% | 85.2% |  |  |  |  |  |  |  |  |  | 
CC1CCN(c2nc(-c3ccccc3)nc3ccccc23)CC1 | 69% | 88% |  |  |  |  |  |  |  |  |  | 
Nc1nnc(C2CCN(c3nc(-c4ccccc4)nc4ccccc34)CC2)s1 | 73% | 83.2% | Non-toxic | Non-toxic | Non-toxic | Non-toxic | Non-toxic | Non-toxic |  | Toxic | Toxic | Toxic
Clc1ccc(-c2nc(N3CCN(c4ccccc4)CC3)c3cc(Br)ccc3n2)cc1 | 16.2% | inactive | Non-toxic | Non-toxic | Non-toxic | Non-toxic | Non-toxic | Non-toxic |  | Toxic | Toxic | Toxic
CC1CCN(c2nc(-c3ccc(Cl)cc3)nc3ccccc23)CC1 | 55.1% | inactive |  |  |  |  |  |  |  |  |  | 
O=c1[nH]nc(C2CCN(c3nc(-c4ccccc4)nc4ccccc34)CC2)s1 | 12.7% | 81.5% | Non-toxic | Non-toxic | Non-toxic | Non-toxic | Non-toxic | Non-toxic |  |  |  | 
CCOC(=O)C1CCN(c2nc(-c3ccccc3)nc3ccccc23)CC1 | 70.3% | 98.5% | Non-toxic | Non-toxic | Non-toxic | Non-toxic | Non-toxic | Non-toxic |  |  |  | 
CC1CCN(c2nc(-c3ccccc3)nc3ccc(Br)cc23)CC1 | 57.8% | inactive |  |  |  |  |  |  |  |  |  | 
S=c1[nH]nc(C2CCN(c3nc(-c4ccccc4)nc4ccccc34)CC2)s1 | 71.3% | 88% | Non-toxic | Non-toxic | Non-toxic | Non-toxic | Non-toxic | Non-toxic |  |  |  | 
CN1CCN(c2nc(-c3ccc(Cl)cc3)nc3ccc(Br)cc23)CC1 | 20% | inactive |  |  |  |  |  |  |  |  |  | 
Brc1ccc2nc(-c3ccccc3)nc(N3CCC(c4ccccc4)CC3)c2c1 | 57.6% | 89.8% | Non-toxic | Non-toxic | Non-toxic | Non-toxic | Non-toxic | Non-toxic |  |  |  | 
Clc1ccc(-c2nc(N3CCN(c4ccccc4)CC3)c3cc(I)ccc3n2)cc1 | 13.5% | inactive |  |  |  |  |  |  |  |  |  | 
Brc1ccc2nc(-c3ccccc3)nc(N3CCN(c4ccccc4)CC3)c2c1 | 40.7% | inactive |  |  |  |  |  |  |  |  |  | 
CN1CCN(c2nc(-c3ccc(Cl)cc3)nc3ccccc23)CC1 | 37% | inactive |  |  |  |  |  |  |  |  |  | 
Ic1ccc2nc(-c3ccccc3)nc(N3CCC(c4ccccc4)CC3)c2c1 | 82.5% | 110.2% | Non-toxic | Non-toxic | Non-toxic | Non-toxic | Non-toxic | Non-toxic | Toxic |  |  | 
COc1ccc2c(c1)c(CC(=O)O)c(C)n2C(=O)c1ccc(Cl)cc1 [INDOMETHACIN] | 78.3% | 97.5% |  |  |  |  |  |  |  |  |  | 
Clc1ccc(-c2nc(N3CCC(c4ccccc4)CC3)c3ccccc3n2)cc1 | 53.7% | 87.3% |  |  |  |  |  |  |  |  |  | 
Ic1ccc2nc(-c3ccccc3)nc(N3CCN(c4ccccc4)CC3)c2c1 | 39.2% | inactive | Non-toxic | Non-toxic | Non-toxic | Non-toxic | Non-toxic | Non-toxic |  | Toxic | Toxic | Toxic
